The species entered for data set [1] is Mus musculus. The data set can be described thus: Neurological deficit effect in Swiss albino mouse assessed as effect on motor coordination by measuring fall latency by Rota rod test. The following applies: in vivo. An outline of the steps:
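Mice were trained for three consecutive days on a Rota-Rod at 16 rev/min, and only those staying on longer than 180 s were used. Each mouse was tested on the rod 5 min after the hot plate test, and the latency to fall was recorded.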
A general note: The rotarod test checks motor coordination on a turning rod.

In data set [2] the test system is Mus musculus. The data set can be described thus: Antinociceptive activity in Swiss albino mouse assessed as protection against acetic acid-induced writhing at 100 mg/kg, ip administered 30 mins before acetic acid challenge. The class given is functional. The following applies: route intraperitoneal. In short, it runs like this: (§1)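 Mice, n = 7 per group, received sunflower oil vehicle or compound at 100 mg/kg ip. 30 min later they were given 0.6% acetic acid ip at 10 mL/kg. Abdominal contractions and stretches were counted over 10 min, starting 5 min after the acetic acid. In naloxone groups, naloxone was given 15 min before compound. % protection = [(control mean − treated mean)/control mean] × 100.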
On the technique in general: Writhing tests count abdominal constrictions after an irritant is injected.

In data set [3] the test system is Mus musculus. Nature of the data set: Analgesic activity in 5 mg/kg naloxone pretreated Swiss albino mouse assessed as analgesia at 100 mg/kg by hot plate method. The class given is functional. In short, it runs like this:
(§2)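 Mice, n = 7 per group, were placed one at a time on a hot plate held at 55 ± 1.0 °C. Latency to forepaw licking or to jumping out of the glass beaker was recorded, with a cut-off of 30 s. Latency was read 30 min after compound at 100 mg/kg or sunflower oil vehicle. In naloxone groups, naloxone 5 mg/kg ip was given 15 min before compound. Results are reported as % analgesia, mean ± SEM.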
For orientation: In hot-plate and tail-flick tests a longer latency is read as antinociception.

Data set [4] relates to Mus musculus. The data set can be described thus: Antinociceptive activity in 5 mg/kg naloxone pretreated Swiss albino mouse assessed as protection against acetic acid-induced writhing at 100 mg/kg, ip administered 30 mins before acetic acid challenge. The data set is classed as functional. In short, it runs like this: as §1
Data set [5] deals with Mus musculus. Nature of the data set: Analgesic activity in Swiss albino mouse assessed as analgesia at 100 mg/kg by hot plate method. The class given is functional. An outline of the steps: as §2
Data set [6] concerns Mus musculus. The data set can be described thus: Toxicity in Swiss albino mouse assessed as mortality at 100 mg/kg. The data set is classed as organism-based. More on the design: dose 100 mg/kg. The following applies: in vivo.
Data set [7] deals with Mus musculus. Nature of the data set: Analgesic activity in Swiss albino mouse assessed as analgesia at 10 mg/kg by hot plate method. The class given is functional. An outline of the steps: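 Mice (n = 7) were dosed with the test compound in sunflower oil vehicle. Thirty minutes later each mouse was placed on a hot plate at 55 ± 1.0 °C. Latency to forepaw licking or jumping out of the glass beaker was recorded, with a 30 s cut-off. Values are mean ± SEM % analgesia.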

Data set [8] relates to Mus musculus. Nature of the data set: Antinociceptive activity in Swiss albino mouse assessed as protection against acetic acid-induced writhing at 10 mg/kg, ip administered 30 mins before acetic acid challenge. The following applies: route intraperitoneal. The class given is functional. An outline of the steps:
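Mice (n = 7) were given the compound i.p. in sunflower oil vehicle, then 0.6% acetic acid i.p. (10 mL/kg) 30 min later. Abdominal contractions and stretches were counted for 10 min, starting 5 min after the acid. % protection = [(control mean − treated mean)/control mean] × 100. Values are mean ± SEM.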

The structures appear in SMILES notation.

For the molecule `COc1ccc(C2CC(c3ccccc3)=NN2C(=O)CSc2nc3ccccc3[nH]2)cc1` (stereo not drawn), the Activity result in data set [1] is recorded as “Non-toxic”; in data set [2], 97.21%; in data set [3] it was -1.34%; in data set [4], 22.32%; in data set [5] it was 60.6%; in data set [6], “Non-toxic”.

As for `Cc1ccc(C2=NN(C(=O)CSc3nc4ccccc4[nH]3)C(c3ccccc3)C2)cc1C` (stereo not drawn), the Activity entry in data set [1] was “Non-toxic”; in data set [2] it was 97.67%; in data set [3] it was -0.58%; in data set [4] it was 19.07%; in data set [5] it was 82.5%; in data set [6], “Non-toxic”.

`O=C(CSc1nc2ccccc2[nH]1)N1N=C(c2ccccc2)CC1c1ccccc1` (stereo not drawn): the Activity entry in data set [1] is given as “Non-toxic”; in data set [2], 85.13%; in data set [3] it was -1.5%; in data set [4] it was 12.56%; in data set [5] it was 61.9%; in data set [6], “Non-toxic”.

Regarding `Cc1ccc(C2=NN(C(=O)CSc3nc4cc(Cl)ccc4o3)C(c3ccccc3)C2)cc1C` (stereo not drawn), the Activity result in data set [1] is reported as “Non-toxic”; in data set [2], 98.14%; in data set [3], -0.97%; in data set [4] it was 21.39%; in data set [5], 72.6%; in data set [6], “Non-toxic”.

Take `O=C(CSc1nc2cc(Cl)ccc2o1)N1N=C(c2ccccc2)CC1c1ccccc1` (stereo not drawn): the Activity result in data set [1] is given as “Non-toxic”; in data set [2] it was 57.72%; in data set [3], -1.32%; in data set [4] it was 7.44%; in data set [5], 59.7%; in data set [6], “Non-toxic”.

Consider `COc1ccc(C2CC(c3ccccc3)=NN2C(=O)CSc2nc3cc(Cl)ccc3o2)cc1` (stereo not drawn), for which the Activity entry in data set [1] is “Non-toxic”; in data set [2], 43.32%; in data set [3], -2.95%; in data set [4], 5.58%; in data set [5], 47.7%; in data set [6], “Non-toxic”.

On to `CN1CC[C@]23c4c5ccc(O)c4O[C@H]2[C@@H](O)C=C[C@H]3[C@H]1C5` [MORPHINE], for which the Activity in data set [7] was found to be 92.9%; in data set [8] it was 87.45%.

The values above are taken from ChEMBL document CHEMBL1158344, “Synthesis and antinociceptive activities of some pyrazoline derivatives” (Eur J Med Chem, 2009).
